CHO parental Ca: signal in parental CHO cells, OX1R antagonist counter-screen | parental CHO-K1, ATP-induced calcium, Fluo-8 fluorescence | inhibition, % at 5.6 µM | actives 0.63% (n = 330,000);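 active means inhibition above that plate's mean sample inhibition plus 3 SD, cut at about 26% in these data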;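 further: 0% = ATP-challenged DMSO wells and 100% = DMSO wells without ATP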
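Test system: untransfected parental CHO cell line. Compound: one dose, 5.6 µM nominal. Detection: intracellular calcium via Fluo-8 no-wash fluorescent dye. Measure: % inhibition. Benchmarks: ATP-challenged DMSO wells low, unchallenged DMSO wells high.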
CHO-K1 Ca antag: nonselective inhibitor or artifact in parental CHO-K1 cells. ATP-induced calcium, Fluo-8 fluorescence. inhibition, % at 3 µM. actives 0.6% (n = 360,000);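 active means inhibition above a per-plate cutoff, the plate's mean sample inhibition plus 3 SD, cut at about 24% in these data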;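 further: 0% = DMSO plus EC80 ATP and 100% = DMSO alone without ATP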
OX1R antag-1: antagonists of human orexin 1 receptor (OX1R) | OX1R-expressing cells, FRET antagonist read-out | inhibition, % at 6.6 µM | AID 485270 | O43613 | actives 1.8% (n = 330,000); in the data active means inhibition mostly above about 38%, no sharp cut-off; inactive means mostly below about 40%;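 further: 0% = agonist challenge alone and 100% = reference antagonist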
Target sequence (O43613 whole entry, looked up): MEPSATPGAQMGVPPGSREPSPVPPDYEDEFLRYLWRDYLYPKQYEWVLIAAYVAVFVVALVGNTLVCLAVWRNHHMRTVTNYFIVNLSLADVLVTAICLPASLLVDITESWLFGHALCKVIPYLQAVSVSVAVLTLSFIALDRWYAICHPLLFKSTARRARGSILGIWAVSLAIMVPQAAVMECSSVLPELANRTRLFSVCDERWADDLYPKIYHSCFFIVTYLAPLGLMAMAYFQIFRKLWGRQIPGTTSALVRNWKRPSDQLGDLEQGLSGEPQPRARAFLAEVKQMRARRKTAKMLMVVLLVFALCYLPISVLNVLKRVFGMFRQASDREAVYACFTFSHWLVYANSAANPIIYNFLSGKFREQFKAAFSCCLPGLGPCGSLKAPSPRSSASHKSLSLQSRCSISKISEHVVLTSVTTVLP
OX1R antag-2: human HCRTR1 antagonism; CHO/OX1R cells, Fluo-8 calcium fluorescence, orexin A; inhibition, % at 5 µM; AID 434989; O43613; actives 0.43% (n = 330,000);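 active means inhibition above its plate's threshold, mean inhibition of all tested compounds on the plate plus 3 SD, cut at about 37% in these data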;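 further: 0% = orexin A challenge wells and 100% = SB-334867-A antagonist wells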
CHO-K1 Ca ag: M1 agonist counterscreen hit in parental CHO-K1 cells; actives 0.48% (n = 360,000); AID 602248; Fluo-8 calcium fluorescence; scaled to maximal ATP response, vehicle zero; activation, % at 3 µM; in the data active means activation above about 15%;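 further: untransfected CHO-K1 host cells lacking M1 receptor as counterscreen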
M1 PAM parental: counter-screen for M1 PAMs: effect in parental CHO-K1 cells. ATP EC20, Fluo-8 calcium fluorescence; 0% at ATP EC20, 100% at ATP max. activation, % at 3 µM. actives 0.02% (n = 360,000). AID 602247;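 active means activation above the run cutoff, the mean activation of all test compounds plus 3 SD, cut at about 40% in these data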;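 further: peak over basal fluorescence ratio in a 140 s read after ATP addition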
* marks the source's active call; other numbers are inactive results; nt = no result given. Sampled rows, rich in hits. Any-hit rate of the full collection: about 2.9%.

SMILES	CHO parental Ca	CHO-K1 Ca antag	OX1R antag-1	OX1R antag-2	CHO-K1 Ca ag	M1 PAM parental
O=S(=O)(Nc1ccccc1OC(F)F)c1ccc(S(=O)(=O)N2CCCC2)cc1	-11	-12	31*	8	3	-13
CS(=O)(=O)c1ccc2nc(NC(=O)c3ccc(NS(=O)(=O)c4cccc([N+](=O)[O-])c4)cc3)sc2c1	13	-12	-4	-2	0	7
N#CC(C#N)=C1CCCc2sccc21	nt	-2	nt	nt	1	6
COC(=O)[C@]12CCCCC=C1N(Cc1ccccc1)C(=O)[C@H](CC(=O)N1CCCC1)C2	nt	5	nt	nt	6	-8
Cc1onc(-c2ccccc2)c1NC(=O)Nc1c(-c2ccccc2)noc1C	-24	-1	51*	-23	0	10
O=C(NCC1COc2ccccc2O1)c1cccc(S(=O)(=O)NCc2ccccc2)c1 (stereo not drawn)	-10	-9	51*	-9	2	-1
Cc1ccc(C)c(S(=O)(=O)NCCOc2nc(NC(C)C)nc(NC(C)C)n2)c1	-21	-20	28	-17	1	7
Cc1ccc(NC(=O)c2c(C(F)(F)F)nn(C)c2SCc2cccc(C(F)(F)F)c2)cc1C	67*	0	25	8	1	14
COc1ccc(NC2=CC(c3cccc(OC)c3)N(c3ccc(OC)cc3)C2=O)cc1 (stereo not drawn)	-11	37*	-1	-11	9	11
CCN(CC)CCNC(=O)c1ccc(NC(=O)C2CC(=O)N(CCc3ccc(OC)c(OC)c3)C2)cc1 (stereo not drawn)	9	-15	-2	-10	0	6
Cc1ccccc1C(=O)c1cccn1CC(=O)NCc1ccccc1Cl	0	17	28	-8	0	-26
OCCC1CN(C2CCN(c3ccccc3F)CC2)CCN1Cc1ccccc1 (stereo not drawn)	-3	-9	10	-23	3	19
COc1ccc(C(C)=O)cc1COC(=O)CNC(=O)c1ccc(Cl)cc1	-19	29*	17	-31	11	-14
N=c1c(S(=O)(=O)c2ccc(F)cc2)cc2c(=O)n3ccccc3nc2n1CC1CCCO1 (stereo not drawn)	6	-24	14	-3	1	4
O=C(O)Cn1c(SCCOc2ccccc2F)nc2ccccc21	-9	-13	47	13	0	16
NC(=O)c1ccsc1NC(=O)COC(=O)Cc1ccc(F)cc1	nt	14	nt	nt	17*	-8
CC12CCC(=O)N1C(C(=O)Nc1ccccc1F)CS2 (stereo not drawn)	-7	-2	14	-17	1	4
Cc1ccc(C)c(N(C(=O)Cc2cccs2)C(C(=O)NC2CCCC2)c2ccc(C)o2)c1 (stereo not drawn)	-8	15	11	-16	0	-6
O=C1NC(Cc2c[nH]c3ccccc23)C(=O)N1CCOc1ccc(F)cc1 (stereo not drawn)	-8	-13	25	11	1	15
CCOc1ccc(NS(=O)(=O)c2cc(C(=O)N3CC(C)OC(C)C3)ccc2C)cc1 (stereo not drawn)	-28	-8	16	-31	0	10
COc1ccccc1NS(=O)(=O)c1ccc(C(=O)N2CC(C)OC(C)C2)cc1 (stereo not drawn)	-11	-5	5	-1	3	3
COc1ccc2nc(Nc3ccccc3OC)sc2c1	-12	-14	14	-32	0	17
CC1C/C(=C\c2ccccc2[N+](=O)[O-])c2nc3ccccc3c(C(=O)O)c2C1 (stereo not drawn)	6	-9	16	-6	1	5
CC(=NNC(=O)c1ccncc1)c1ccc2ccccc2c1O	nt	16	nt	nt	69*	-20
CCCNS(=O)(=O)c1cccc(C(=O)OCc2cc(=O)oc3cc(OC)ccc23)c1	26	1	47	55*	16*	2
SMILES	CHO parental Ca	CHO-K1 Ca antag	OX1R antag-1	OX1R antag-2	CHO-K1 Ca ag	M1 PAM parental
C=CCc1ccc(OCC(O)CO)c(OC)c1 (stereo not drawn)	-2	-9	-10	-5	0	15
CC[C@H](C)[C@H](NC(=O)c1ccc(Cl)cc1)C(=O)OCC(=O)c1ccc2c(c1)NC(=O)CO2	83*	5	20	59*	2	15
CC1(C)C(=O)Nc2ccccc2N1C(=O)COC(=O)CNS(=O)(=O)c1ccc(F)c(F)c1F	-14	24*	4	-2	-1	-22
CCN(CC)c1ccc(/C=C/C(=O)C2C(=O)C=C(C)OC2=O)cc1 (stereo not drawn)	75*	44*	14	98*	50*	-20
Cc1ccccc1OCCNc1cc(N2CCCCC2)ccc1[N+](=O)[O-]	37*	2	18	-4	0	11
N#Cc1ccc(NC(=O)CNc2cc(S(=O)(=O)N3CCOCC3)ccc2NCC2CCCO2)cc1 (stereo not drawn)	39*	-5	-2	-24	5	11
O=C(NCCOc1ccccc1)c1ccccc1NC(=O)C1CCCO1 (stereo not drawn)	-8	2	16	-29	18*	8
NC(=O)c1ccccc1NC(=O)CC1(CC(=O)O)CCCC1	-3	-11	8	-9	0	-1
Nc1cc(C(=O)O)c(N)c2c1C(=O)c1ccccc1C2=O	-3	4	115*	5	0	-2
CCOc1ccc(-c2c(=O)n(OCc3ccccn3)c3ccccc3[n+]2[O-])cc1	-8	-6	62*	5	1	21
CCOc1ccc(/C=C2\CCCc3c2nc2ccccc2c3C(=O)O)cc1OC	30*	11	82*	30	45*	7
O=C1CCCN1c1ccc(S(=O)(=O)N2CCCCC2)cc1	-5	-7	15	-18	3	9
CCOc1ccc(C(=O)NCC(=O)N2CCCC2)cc1	-3	1	9	3	-1	-7
COC(=O)c1ccc(C(=O)OC)c(=O)[nH]1	-4	-7	23	6	1	16
COc1ccc(/C=N/Nc2ncc(-c3ccccc3)cn2)c(OC)c1	-11	-7	23	-44	0	15
COc1ncc(-c2ccc3c(c2)S(=O)(=O)c2cccc(C(=O)O)c2C3=O)cn1	7	-7	38*	-1	0	-1
CCO/C=C1\SC(=S)N(c2ccc(Cl)cc2)C1=O	-5	-6	2	-5	3	15
O=C(ONC1=NCCCCC1)c1ccc([N+](=O)[O-])cc1	-10	6	50*	3	0	1
CCN(CC)c1ccc(C(=O)OCC(=O)Nc2ccccc2-c2ccccc2)cc1	67*	7	49*	-3	1	20
CC(C)(C)c1cc[n+](-c2[nH]c(=O)sc2/C=N/N=C(\[O-])c2cccnc2)cc1	-11	9	58*	-6	13	5
CCN(CC)C(=O)Oc1ccc(Cl)c2cccnc12	4	-9	28	2	-1	4
Cc1ccccc1NC(=O)C1CCCN1S(=O)(=O)c1cccc2cccnc12 (stereo not drawn)	0	14	43*	6	1	0
CNC(=O)c1ccsc1NC(=O)CCS(=O)(=O)c1ccccc1	2	4	7	-9	1	-16
CCC(CO)Oc1cc(NC(=O)c2ccccc2F)c2ncn(C(C)C)c2c1 (stereo not drawn)	-4	-11	9	-15	2	3
